Reference: ChEMBL document CHEMBL2034815, “Synthesis and evaluation of N(1)-alkylindole-3-ylalkylammonium compounds as nicotinic acetylcholine receptor ligands” (Bioorg Med Chem, 2012)
Active and inactive are the calls of the source. The rule behind the calls is not given here.

How the values were obtained:
[1] = Displacement of [3H]epibatidine from alpha3beta4* nAChR in calf adrenal P1 membrane after 90 mins by liquid scintillation counting; format: cell membranes, Bos taurus
Summary of the method: (§1)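 Rat forebrain P2, calf adrenal P1 or Torpedo californica electroplax P1 membranes (60 µg protein) with 0.5 nM (±)-[3H]epibatidine in HEPES-salt solution (15 mM HEPES, 120 mM NaCl, 5.4 mM KCl, 0.8 mM MgCl2, 1.8 mM CaCl2) at 22 °C. Run in duplicate. Nonspecific binding defined with 300 µM (−)-nicotine. Filtered on PEI-soaked GF/B filters. Ki derived from IC50 by Cheng-Prusoff, Kd 10 pM.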

[2] = Displacement of [3H]epibatidine from alpha4beta2* nAChR in Sprague-Dawley rat brain P2 membrane after 90 mins by liquid scintillation counting; format: tissue-based; summary of the method: as §1
[3] = Displacement of [3H]epibatidine from (alpha1)2beta1gammadelta nAChR in electric ray electroplax P1 membrane after 90 mins by liquid scintillation counting; parameters: species or system Tetronarce californica; summary of the method: as §1
[4] = Displacement of [3H]MLA from alpha7* nAChR in Sprague-Dawley rat brain P2 membrane after 180 mins by liquid scintillation counting
[5] = Displacement of [3H]MLA from alpha7* nAChR in rat brain membrane; format: cell membranes
Summary of the method: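 Rat brain crude P2 membranes in HEPES-salt solution (15 mM HEPES, 120 mM NaCl, 5.4 mM KCl, 0.8 mM MgCl2, 1.8 mM CaCl2), 22 °C, duplicates. [3H]MLA 2 nM final, 180 min; nonspecific binding with 1 µM MLA. GF/B filtration (1% PEI presoaked), scintillation counting. Nonlinear regression IC50; Ki by Cheng-Prusoff with Kd = 1 nM.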

Rattus norvegicus = species: Rattus norvegicus; test: Displacement of [3H]epibatidine from alpha4beta2* nAChR in Sprague-Dawley rat brain P2 membrane up to 50 uM after 90 mins by liquid scintillation counting; format: tissue-based

Ki [1] [µM] | Ki [2] [µM] | Ki [4] [µM] | Compound | Ki [3] [µM] | Ki [5] [µM] | Activity (Rattus norvegicus)
> 10 | > 10 | > 10 | CCCCCCCCn1cc(CN(C)C)c2ccccc21 |  |  | 
> 10 | > 10 |  | CCCCCCCCCCCCn1cc(CC[N+](C)(C)C)c2ccccc21 |  |  | 
> 10 | > 10 | > 10 | CCCCCCCCCCn1cc(C[N+](C)(C)C)c2ccccc21 |  |  | 
3.4 | 0.706 | > 5 | CCCCCCCCn1cc(C[N+](C)(C)C)c2ccccc21 |  |  | 
> 10 | > 10 | > 10 | CCCCCCCCCCn1cc(CCCN(C)C)c2ccccc21 |  |  | 
> 10 | > 10 | > 10 | CCCCCCCCn1c(C[N+](C)(C)C)cc2ccccc21 |  |  | 
> 10 | > 10 | > 10 | CCCCCCCCn1c(CN(C)C)cc2ccccc21 |  |  | 
> 10 | 0.243 | > 1 | CCCCCCCCn1cc(CCC[N+](C)(C)C)c2ccccc21 |  |  | 
> 10 | 0.435 | > 10 | CC(C)=CCn1cc(C[N+](C)(C)C)c2ccccc21 |  |  | 
> 10 | 1.38 |  | CC(C)=CCn1cc(CN(C)C)c2ccc(Br)cc21 |  |  | 
> 10 | > 10 | > 10 | CCCCCCCCCCCCn1cc(CCC[N+](C)(C)C)c2ccccc21 |  |  | 
> 10 | > 10 | > 10 | CCCCCCCCCCCCn1cc(CN(C)C)c2ccccc21 |  |  | 
> 1 | 0.203 | > 1 | CC(C)=CCn1cc(C[N+](C)(C)C)c2ccc(Br)cc21 |  |  | 
> 10 | > 10 |  | CC(C)=CCn1cc(CN(C)C)c2ccccc21 |  |  | 
> 10 | > 10 |  | CCCCCCCCCCCCn1cc(CCN(C)C)c2ccccc21 |  |  | 
> 10 | > 10 | > 10 | CCCCCCCCCCCCn1cc(C[N+](C)(C)C)c2ccccc21 |  |  | 
> 10 | > 10 | > 10 | CCCCCCCCCCn1cc(CN(C)C)c2ccccc21 |  |  | 
> 10 | > 10 | > 10 | CCCCCCCCCCn1cc(CCC[N+](C)(C)C)c2ccccc21 |  |  | 
> 10 | > 10 | > 10 | CCCCCCCCCCCCn1cc(CCCN(C)C)c2ccccc21 |  |  | 
> 10 | > 10 |  | CCCCCCCCn1cc(CCCN(C)C)c2ccccc21 |  |  | 

Compound | Ki [1] [µM] | Ki [2] [µM] | Ki [4] [µM] | Ki [3] [µM] | Ki [5] [µM] | Activity (Rattus norvegicus)
CN(C)CCc1cn(C)c2ccccc12 | 3.68 | > 10 |  |  |  | 
Cn1cc(CC[N+](C)(C)C)c2ccccc21 | 2.01 | > 10 | > 10 | > 10 |  | 
CC(C)=CCn1cc(CC[N+](C)(C)C)c2ccc(Br)cc21 | 5.33 | 0.412 | 1.53 | > 10 |  | 
CC(C)=CCn1cc(CC[N+]2(C)CCCC2)c2ccccc21 |  | > 10 |  |  |  | 
C=CCn1cc(CCNC)c2ccccc21 | > 10 | > 10 |  |  |  | 
CN1CCC[C@H]1c1cccnc1 [NICOTINE] | 0.0753 | 0.00085 | 0.129 |  |  | 
CCCCCCCCCCn1cc(CC[N+](C)(C)C)c2ccccc21 | > 10 | > 10 |  |  |  | 
CC(C)=CCn1cc(CCN(C)C)c2ccccc21 | 1.82 | > 10 | > 10 |  |  | 
CNCCc1cn(CC=C(C)C)c2ccccc12 | > 10 | > 10 | > 10 |  |  | 
CC(C)=CCn1cc(CC[N+](C)(C)C)c2ccccc21 | 0.0939 | 0.136 | 0.862 | 2.36 |  | 
C=CCn1cc(CC[N+](C)(C)C)c2ccccc21 | 0.365 | 0.517 | 6.8 | > 10 |  | 
C=CCn1cc(CCN(C)C)c2ccccc21 | 2.85 | > 10 | > 10 |  |  | 
CCCCCCCCn1cc(CCN(C)C)c2ccccc21 | > 10 | > 10 | > 10 | > 10 |  | 
CCCCCCCCn1cc(CC[N+](C)(C)C)c2ccccc21 | > 10 | 0.527 |  |  |  | 
CCCCCCCCCCn1cc(CCN(C)C)c2ccccc21 | > 10 | > 10 |  |  |  | 
CNCCc1cn(C)c2ccccc12 | > 10 | > 10 |  |  |  | 
CNCCc1cn(CC=C(C)C)c2cc(Br)ccc12 [DEFORMYLFLUSTRABROMINE B] | > 10 | > 10 |  |  | 17 | inactive
